Holding throughout (type): functional
One test has as its system Alternaria solani. As to the kind of experiment: Fungicidal activity against Alternaria solani assessed as inhibition of mycelium growth at 50 ug/mL by mycelium growth rate method. Put shortly: (§1)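 Mycelium growth rate method: colony diameters measured once mycelia had grown completely, and the relative inhibition rate (%) calculated from the diameters by formula. Phenazine-1-carboxylic acid ran as control. Values are the average of three replicate results.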

The next test deals with Fusarium graminearum. Put plainly: Fungicidal activity against Fusarium graminearum assessed as inhibition of mycelium growth at 50 ug/mL by mycelium growth rate method. Put shortly:
as §1

The subject of another test is Mycosphaerella arachidis. As to the kind of experiment: Fungicidal activity against Mycosphaerella arachidis assessed as inhibition of mycelium growth at 50 ug/mL by mycelium growth rate method. Put shortly:
as §1

The subject of test [1] is Botryosphaeria berengeriana. Put plainly: Fungicidal activity against Botryosphaeria berengeriana assessed as inhibition of mycelium growth at 50 ug/mL by mycelium growth rate method. The method in brief: as §1
The subject of another test is Fusarium oxysporum. Put plainly: Fungicidal activity against Fusarium oxysporum assessed as inhibition of mycelium growth at 50 ug/mL by mycelium growth rate method. Put shortly: as §1

On to `CCCCOC(=O)c1cccc2nc3c(NC(=O)CCCCl)c([N+](=O)[O-])ccc3nc12`, for which the inhibition at 50 µg/mL with Alternaria solani was found to be 17.4%; in the test on Fusarium graminearum it was 51.5%; in the test on Mycosphaerella arachidis, 11.1%; in test [1], 37.1%; with Fusarium oxysporum, 16%.
The like results for `COC(=O)c1cccc2nc3cc(S(=O)(=O)c4ccc([N+](=O)[O-])cc4)ccc3nc12` were, in that order, 6.5%, 0%, 8%, 18.2% and 15.8%.
As for `COC(=O)c1cccc2nc3cc(C(C)=O)ccc3nc12`, the inhibition at 50 µg/mL in the test on Alternaria solani was determined as 3.3%; with Fusarium graminearum, 12.7%; in the test with Mycosphaerella arachidis it was 0%; in test [1] it was 3.9%; in the test on Fusarium oxysporum, 0%.
As to `CCCOC(=O)c1cccc2nc3c(N)cccc3nc12`, the inhibition at 50 µg/mL in the test with Alternaria solani was 46.7%; with Fusarium graminearum it was 43.6%; in the test on Mycosphaerella arachidis, 30%; in test [1], 57.1%; in the test with Fusarium oxysporum it was 36.7%.
Consider `CCCOC(=O)c1cccc2nc3ccc(N)cc3nc12`, for which the inhibition at 50 µg/mL stood at 20.2% in the test with Alternaria solani; 27.3% with Fusarium graminearum; 20% in the test on Mycosphaerella arachidis; 48.6% in test [1]; 33.3% with Fusarium oxysporum.
The like results for `CCOC(=O)c1cccc2nc3cc(N)c(OCC)cc3nc12` were, in that order, 17.6%, 14.5%, 11.5%, 26.9% and 6.9%.
The like results for `COC(=O)c1cccc2nc3cc(C(=O)COC(C)=O)ccc3nc12` were, in that order, 6.5%, 4.8%, 4%, 1.8% and 5.3%.
The like results for `COC(=O)c1cccc2nc3cc(C(=O)c4ccc(Cl)cc4Cl)ccc3nc12` were, in that order, 3%, 0%, 0%, 0% and 7.1%.
With `COC(=O)c1cccc2nc3ccc(N)cc3nc12`, the inhibition at 50 µg/mL in the test with Alternaria solani amounted to 10%; with Fusarium graminearum, 18.2%; in the test on Mycosphaerella arachidis, 4%; in test [1], 37.1%; with Fusarium oxysporum, 23.3%.
The like results for `CCCCOC(=O)c1cccc2nc3cc(OCCCC)c(N)cc3nc12` were, in that order, 17.4%, 42.4%, 16.7%, 34.3% and 20%.
The like results for `Nc1cccc2nc3c(C(=O)O)cccc3nc12` were, in that order, 0%, 12.9%, 7.7%, 19.2% and 13.8%.
Taken in the same sequence, the figures for `CCCCOC(=O)c1cccc2nc3c(N)c([N+](=O)[O-])cc([N+](=O)[O-])c3nc12` were 17.4%, 53%, 5.6%, 42.9% and 24%.
On to `COC(=O)c1cccc2nc3c(C(=O)c4ccc(Cl)cc4Cl)cccc3nc12`, for which the inhibition at 50 µg/mL in the test on Alternaria solani was 3.4%; with Fusarium graminearum, 27.3%; with Mycosphaerella arachidis, 0%; in test [1], 10.7%; in the test with Fusarium oxysporum, 7.1%.
The like results for `CCOC(=O)c1cccc2nc3cc(N)ccc3nc12` were, in that order, 29.4%, 11.3%, 7.7%, 44.2% and 31%.
The like results for `CCCOC(=O)c1cccc2nc3cc(N)ccc3nc12` were, in that order, 16.7%, 25.5%, 26.1%, 19.6% and 10%.
The like results for `COC(=O)c1cccc2nc3c(S(=O)(=O)c4ccc([N+](=O)[O-])cc4)cccc3nc12` were, in that order, 13.8%, 31.8%, 25%, 17.9% and 17.9%.
Turning to `COC(=O)c1cccc2nc3cc(C(=O)C(Cl)(Cl)Cl)ccc3nc12`, the inhibition at 50 µg/mL in the test with Alternaria solani is 0%; in the test on Fusarium graminearum it was 4.8%; in the test on Mycosphaerella arachidis it was 12%; in test [1] it was 21.8%; in the test with Fusarium oxysporum, 5.3%.
As for `COC(=O)c1cccc2nc3c(C(=O)CCc4ccccc4)cccc3nc12`, the inhibition at 50 µg/mL amounted to 4.3% in the test on Alternaria solani; 30.3% with Fusarium graminearum; 0% in the test on Mycosphaerella arachidis; 31.4% in test [1]; 28% in the test with Fusarium oxysporum.
The like results for `COC(=O)c1cccc2nc3c(C(=O)CCCCl)cccc3nc12` were, in that order, 13.8%, 25%, 0%, 41.1% and 0%.
As to `COC(=O)c1cccc2nc3cc(S(=O)(=O)c4ccc(C)cc4)ccc3nc12`, the inhibition at 50 µg/mL in the test on Alternaria solani is 33.3%; in the test with Fusarium graminearum it was 17.5%; in the test on Mycosphaerella arachidis, 22.2%; in test [1], 8%; in the test with Fusarium oxysporum it was 13.5%.
As to `CCCCOC(=O)c1cccc2nc3cc(N)ccc3nc12`, the inhibition at 50 µg/mL with Alternaria solani was found to be 43.3%; with Fusarium graminearum, 7.3%; with Mycosphaerella arachidis, 17.4%; in test [1], 29.6%; in the test on Fusarium oxysporum, 13.3%.
Taken in the same sequence, the figures for `CCCCOC(=O)c1cccc2nc3c([N+](=O)[O-])c(N)ccc3nc12` were 17.2%, 25%, 12.5%, 16.1% and 17.9%.
Taken in the same sequence, the figures for `COC(=O)c1cccc2nc3c(NC(=O)CCCCl)c([N+](=O)[O-])ccc3nc12` were 20.5%, 40.4%, 35%, 34.4% and 16.3%.
For the compound `COC(=O)c1cccc2nc3c(N)c([N+](=O)[O-])cc([N+](=O)[O-])c3nc12`, the inhibition at 50 µg/mL in the test with Alternaria solani stood at 21.7%; in the test on Fusarium graminearum, 57.6%; with Mycosphaerella arachidis it was 22.2%; in test [1] it was 50%; in the test with Fusarium oxysporum, 32%.
Taken in the same sequence, the figures for `COC(=O)c1cccc2nc3cc(C(=O)CCCCl)ccc3nc12` were 37.7%, 36.8%, 7.7%, 0% and 0%.
The like results for `CCCCOC(=O)c1cccc2nc3cc(N)c(OCCCC)cc3nc12` were, in that order, 13.3%, 23.6%, 13%, 25.5% and 0%.
Taken in the same sequence, the figures for `COC(=O)c1cccc2nc3cc(C(=O)CCc4ccccc4)ccc3nc12` were 19.1%, 2.4%, 2.6%, 0% and 11.1%.
As for `COC(=O)c1cccc2nc3cc(N)ccc3nc12`, the inhibition at 50 µg/mL in the test with Alternaria solani is 33.3%; in the test on Fusarium graminearum it was 15.1%; in the test on Mycosphaerella arachidis it was 0%; in test [1] it was 25%; with Fusarium oxysporum, 10.8%.
The like results for `Nc1ccc2nc3c(C(=O)O)cccc3nc2c1` were, in that order, 5.1%, 1.6%, 11.1%, 4.9% and 2.7%.
Taken in the same sequence, the figures for `COC(=O)c1cccc2nc3c(S(=O)(=O)c4ccccc4[N+](=O)[O-])cccc3nc12` were 3.4%, 43.2%, 0%, 28.6% and 0%.
The like results for `CCOC(=O)c1cccc2nc3ccc(N)cc3nc12` were, in that order, 20%, 20%, 12%, 51.4% and 16.7%.
As for `CCCCOC(=O)c1cccc2nc3ccc(N)cc3nc12`, the inhibition at 50 µg/mL came out at 23.3% with Alternaria solani; 23.6% in the test with Fusarium graminearum; 24% with Mycosphaerella arachidis; 34.3% in test [1]; 26.7% in the test on Fusarium oxysporum.
Taken in the same sequence, the figures for `CCCCOC(=O)c1cccc2nc3c(C(=O)CCCCl)cccc3nc12` were 6.1%, 0%, 8.3%, 0% and 10.7%.
The like results for `CCCCOC(=O)c1cccc2nc3c(N)cccc3nc12` were, in that order, 24.2%, 2.7%, 8.3%, 15.6% and 21.4%.

These data come from ChEMBL document CHEMBL3045119, “Synthesis and fungicidal activity of novel aminophenazine-1-carboxylate derivatives” (J Agric Food Chem, 2010).
